This note sets out measurements from ChEMBL document CHEMBL1130789, “Peptidyl human heart chymase inhibitors. 1. Synthesis and inhibitory activity of difluoromethylene ketone derivatives bearing P' binding subsites” (Bioorg Med Chem Lett, 1998).

In one assay the target is T1, Chymase (Homo sapiens, UniProt P23946).
T1 sequence (P23946 whole entry): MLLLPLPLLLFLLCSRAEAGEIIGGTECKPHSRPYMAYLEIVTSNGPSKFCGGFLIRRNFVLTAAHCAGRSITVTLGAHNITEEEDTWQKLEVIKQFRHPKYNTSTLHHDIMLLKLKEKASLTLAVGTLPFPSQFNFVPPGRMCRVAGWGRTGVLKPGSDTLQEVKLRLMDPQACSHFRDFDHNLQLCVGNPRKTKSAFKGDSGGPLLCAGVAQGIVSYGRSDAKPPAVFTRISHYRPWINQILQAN
The assay is described as follows: Compound was evaluated for inhibitory activity against human heart chymase (HHC). The procedure, abridged:
(§1)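 Synthetic chromogenic substrate at 2.5 mM final in 20 mM Tris-HCl pH 7.5 with 2 M KCl. Five inhibitor concentrations were tested, with 10% DMSO in water as the control. The enzyme was added last. A405 minus A650 was read after 2 h at 37 °C. Residual activity was fitted by Easson–Stedman, and Ki = Ki'×Km/(Km+[S]). Mean ± SEM, n = 3 (some n = 2).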

A further assay concerns the target Chymotrypsinogen A (Bos taurus, UniProt P00766). Nature of the assay: Compound was evaluated for inhibitory activity against Chymotrypsinogen. The method, boiled down:
as §1

The species named for the next assay is Bos taurus. The assay is described as follows: Selectivity ratio of Bovine chymotrypsin (BCT - Ki) to human heart chymase (HHC - Ki).

Molecules are shown by their SMILES. pKi: −log10 of the molar value. Non-standard residues stand in square brackets, D forms with d. Residues, ends and D or L forms follow the SMILES beside them. ξ: configuration not given here. *: point of attachment. ξF = NC(Cc1ccccc1)C(=O)O; Boc = CC(C)(C)OC(=O)*; CF3 = FC(F)(F)*

`CC(C)[C@H](NC(=O)OC(C)(C)C)C(=O)N1CCC[C@H]1C(=O)NC(Cc1ccccc1)C(=O)C(F)(F)C(=O)N(C)Cc1ccccc1` (stereo not given in full): the pKi on Chymase is 7.15; on Chymotrypsinogen A it was 5.12. Moreover, the Ratio in the assay filed under Bos taurus was determined as 108.
The like results for `CC(C)[C@H](NC(=O)OC(C)(C)C)C(=O)N1CCC[C@H]1C(=O)NC(Cc1ccccc1)C(=O)C(F)(F)C(=O)NC(CCC(=O)O)C(=O)O` (stereo not given in full) were, in that order, 6.00, less than 4.00 and more than 99.
`CC(C)[C@H](NC(=O)OC(C)(C)C)C(=O)N1CCC[C@H]1C(=O)NC(Cc1ccccc1)C(=O)C(F)(F)C(=O)NCc1ccccc1` (mixture of isomers; form 1) [listing 1 of 2 here]: the Ratio in the assay filed under Bos taurus was 23.
For the compound `CC(C)[C@H](NC(=O)CCc1ccccc1)C(=O)N1CCC[C@H]1C(=O)NC(Cc1ccccc1)C(=O)C(F)(F)C(=O)Nc1cccc(C(=O)O)c1` (stereo not given in full), the negative-log Ki (pKi) on Chymase was 8.89; at Chymotrypsinogen A, 7.72. Also, in the assay filed under Bos taurus, the Ratio is 15.
The like results for `CC(C)[C@H](NC(=O)OC(C)(C)C)C(=O)N1CCC[C@H]1C(=O)NC(Cc1ccccc1)C(=O)C(F)(F)C(=O)NC(C(=O)O)c1ccccc1` (stereo not given in full) were, in that order, 5.98, less than 4.00 and more than 96.
The like results for `CC(=O)N[C@H](C(=O)N1CCC[C@H]1C(=O)NC(Cc1ccccc1)C(=O)C(F)(F)C(=O)Nc1cccc(C(=O)O)c1)C(C)C` (stereo not given in full) were, in that order, 8.15, 7.96 and 2.
The like results for `CC(C)[C@H](NC(=O)OC(C)(C)C)C(=O)N1CCC[C@H]1C(=O)NC(Cc1ccccc1)C(=O)C(F)(F)C(=O)NC(CC(=O)O)C(=O)O` (stereo not given in full) were, in that order, 5.81, less than 4.00 and more than 65.
As for `CC(C)[C@H](NC(=O)OC(C)(C)C)C(=O)N1CCC[C@H]1C(=O)NC(Cc1ccccc1)C(=O)C(F)(F)C(=O)NCCC(=O)O` (stereo not given in full), the pKi was 7.44 at Chymase and 5.64 on Chymotrypsinogen A. Further, the Ratio in the assay filed under Bos taurus came to 63.
The like results for `COC(=O)CNC(=O)C(F)(F)C(=O)C(Cc1ccccc1)NC(=O)[C@@H]1CCCN1C(=O)[C@@H](NC(=O)OC(C)(C)C)C(C)C` (stereo not given in full) were, in that order, 8.19, 5.60 and 387.
The like results for `CC(C)[C@H](NC(=O)OC(C)(C)C)C(=O)N1CCC[C@H]1C(=O)NC(Cc1ccccc1)C(=O)C(F)(F)C(=O)NCCCC(=O)O` (stereo not given in full) were, in that order, 7.62, 5.35 and 185.
As to `CC(C)[C@H](NC(=O)OC(C)(C)C)C(=O)N1CCC[C@H]1C(=O)NC(Cc1ccccc1)C(=O)C(F)(F)C(=O)NCC(=O)OCc1ccccc1` (stereo not given in full), the pKi on Chymase was 7.90; on Chymotrypsinogen A, 6.50. Also, the Ratio in the assay listed under Bos taurus worked out at 25.
Taken in the same sequence, the figures for `CC(C)[C@H](NC(=O)OC(C)(C)C)C(=O)N1CCC[C@H]1C(=O)NC(Cc1ccccc1)C(=O)C(F)(F)C(=O)N[C@@H](Cc1ccccc1)C(=O)O` (stereo not given in full) were 6.29, 4.11 and 151.
For `CNC(=O)C(F)(F)C(=O)C(Cc1ccccc1)NC(=O)[C@@H]1CCCN1C(=O)[C@@H](NC(=O)OC(C)(C)C)C(C)C` (stereo not given in full), the pKi was 7.54 on Chymase and 5.97 on Chymotrypsinogen A. Further, the Ratio in the assay listed under Bos taurus was found to be 37.
As to `CC(C)[C@H](NS(C)(=O)=O)C(=O)N1CCC[C@H]1C(=O)NC(Cc1ccccc1)C(=O)C(F)(F)C(=O)Nc1cccc(C(=O)O)c1` (stereo not given in full), the pKi at Chymase is 7.78; on Chymotrypsinogen A, 6.68. For the same compound, in the assay listed under Bos taurus, the Ratio was 13.
For the compound `CC(C)[C@H](NC(=O)OC(C)(C)C)C(=O)N1CCC[C@H]1C(=O)NC(Cc1ccccc1)C(=O)C(F)(F)C(=O)NCc1ccccc1` (mixture of isomers; form 2) [listing 1 of 2 here], the pKi on Chymase is 7.03; at Chymotrypsinogen A it was 4.92.
On to `CC(C)[C@H](NC(=O)OC(C)(C)C)C(=O)N1CCC[C@H]1C(=O)NC(Cc1ccccc1)C(=O)C(F)(F)C(=O)Nc1ccccc1C(=O)O` (stereo not given in full), for which the values for the negative logarithm of the Ki (pKi) on Chymase and at Chymotrypsinogen A were 5.44 and less than 4.00, respectively. The Ratio in the assay filed under Bos taurus is more than 28.
In the case of `CC(C)[C@H](NC(=O)OC(C)(C)C)C(=O)N1CCC[C@H]1C(=O)NC(Cc1ccccc1)C(=O)C(F)(F)F` (stereo partly drawn) (Boc-Val-Pro-[ξF]-CF3), the negative logarithm of the Ki (pKi) at Chymase was 7.25; on Chymotrypsinogen A it was 6.95. The Ratio in the assay filed under Bos taurus turned out to be 2.
As for `CC(C)[C@H](NC(=O)OC(C)(C)C)C(=O)N1CCC[C@H]1C(=O)NC(Cc1ccccc1)C(=O)C(F)(F)C(=O)NCC(=O)O` (stereo not given in full), the pKi was 7.88 on Chymase and 5.58 on Chymotrypsinogen A. Also, in the assay filed under Bos taurus, the Ratio stood at 200.
In the case of `CC(C)[C@H](NC(=O)OC(C)(C)C)C(=O)N1CCC[C@H]1C(=O)NC(Cc1ccccc1)C(=O)C(F)(F)C(=O)N1CCCC1C(=O)O` (stereo not given in full), the negative-log Ki (pKi) on Chymase was 6.31; at Chymotrypsinogen A, less than 4.00. Moreover, in the assay listed under Bos taurus, the Ratio was more than 203.
Taken in the same sequence, the figures for `CC(C)[C@H](NC(=O)OC(C)(C)C)C(=O)N1CCC[C@H]1C(=O)NC(Cc1ccccc1)C(=O)C(F)(F)C(=O)Nc1ccccc1` (stereo not given in full) were 7.79, 7.15 and 4.
For `CC(C)[C@H](NC(=O)OC(C)(C)C)C(=O)N1CCC[C@H]1C(=O)NC(Cc1ccccc1)C(=O)C(F)(F)C(=O)NCc1ccccc1` (mixture of isomers; form 2) [listing 2 of 2 here], the Ratio in the assay filed under Bos taurus amounted to 129.
For `CC(C)[C@H](NC(=O)OC(C)(C)C)C(=O)N1CCC[C@H]1C(=O)NC(Cc1ccccc1)C(=O)C(F)(F)C(=O)NC(Cc1ccccc1)C(=O)O` (stereo not given in full), the negative-log Ki (pKi) on Chymase was 7.52; at Chymotrypsinogen A, 5.77. The Ratio in the assay filed under Bos taurus was 57.
Take `CC(C)[C@H](NC(=O)OC(C)(C)C)C(=O)N1CCC[C@H]1C(=O)NC(Cc1ccccc1)C(=O)C(F)(F)C(=O)NCc1ccccc1` (mixture of isomers; form 1) [listing 2 of 2 here]: the negative-log Ki (pKi) at Chymase is 8.13; at Chymotrypsinogen A, 6.76.
As to `CC(C)[C@H](NC(=O)OC(C)(C)C)C(=O)N1CCC[C@H]1C(=O)NC(Cc1ccccc1)C(=O)C(F)(F)C(=O)Nc1ccc(C(=O)O)cc1` (stereo not given in full), the values for the pKi on Chymase and on Chymotrypsinogen A were 8.17 and 6.70, respectively. In addition, the Ratio in the assay filed under Bos taurus is 29.
The like results for `CC(C)[C@H](NC(=O)OC(C)(C)C)C(=O)N1CCC[C@H]1C(=O)NC(Cc1ccccc1)C(=O)C(F)(F)C(=O)NCCc1ccccc1` (stereo not given in full) were, in that order, 7.74, 5.69 and 111.
Consider `CC(NC(=O)C(F)(F)C(=O)C(Cc1ccccc1)NC(=O)[C@@H]1CCCN1C(=O)[C@@H](NC(=O)OC(C)(C)C)C(C)C)C(=O)O` (stereo not given in full), for which the pKi was 7.18 on Chymase and 4.26 on Chymotrypsinogen A. The Ratio in the assay listed under Bos taurus was 837.
Taken in the same sequence, the figures for `CC(C)[C@H](NS(=O)(=O)c1ccccc1)C(=O)N1CCC[C@H]1C(=O)NC(Cc1ccccc1)C(=O)C(F)(F)C(=O)Nc1cccc(C(=O)O)c1` (stereo not given in full) were 8.20, 6.26 and 88.
Taken in the same sequence, the figures for `CC(C)[C@H](NC(=O)c1ccccc1)C(=O)N1CCC[C@H]1C(=O)NC(Cc1ccccc1)C(=O)C(F)(F)C(=O)Nc1cccc(C(=O)O)c1` (stereo not given in full) were 8.51, 6.56 and 88.
Regarding `CC(C)[C@H](NC(=O)OC(C)(C)C)C(=O)N1CCC[C@H]1C(=O)NC(Cc1ccccc1)C(=O)C(F)(F)C(=O)Nc1cccc(C(=O)O)c1` (stereo not given in full), the pKi at Chymase is 8.25; at Chymotrypsinogen A, 6.44.

The pKi is the negative decadic logarithm of the Ki, by convention in mol/L. Low readings indicate a large Ki, high ones a small Ki.
